Experimental data taken from ChEMBL document CHEMBL4251734, “Study on Liposomal Encapsulation of New Bodipy Sensitizers for Photodynamic Therapy” (ACS Med Chem Lett, 2018).
The source made the active and inactive calls. No cut-off for these calls is given here.

Legend:
SK-OV-3 [1] = assay: Photocytotoxicity in human SKOV3 cells assessed as cell death incubated for 6 hrs followed by PDT-1200 light irradiation at 20 J/cm2 measured after 16 hrs using liposome-encapsulated compound by MTT assay; type: functional, cell-based; conditions: SK-OV-3, light or radiation study
How it was run: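 Photosensitizer was loaded into egg phosphatidylcholine/DOPE liposomes (mole ratio EPC:DOPE:PS 70:25:5). Loaded PS was quantified by absorbance in DMSO against standard curves. SK-OV-3 cells were treated and irradiated at 20 J cm^-2, with a dark plate as the control. Viability was read by MTT. IC50 was taken as the PS concentration killing 50% of cells. Triplicate.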

SK-OV-3 [2] = assay: Photocytotoxicity in human SKOV3 cells assessed as cell death at 0.1 to 1 uM incubated for 6 hrs followed by PDT-1200 light irradiation at 20 J/cm2 measured after 16 hrs by MTT assay; type: functional, cell-based
How it was run: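 Free photosensitizer, not encapsulated in liposomes, was added to SK-OV-3 cells. The cells were then exposed to light at 20 J cm^-2, a dose chosen from a preliminary light-dose series. A dark plate served as the control. Viability was read by MTT, and IC50 was taken as the PS concentration killing 50% of cells. Each light treatment was done in triplicate.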

[3] = Dark toxicity in human SKOV3 cells assessed as cell death at 0.1 to 1 uM incubated for 6 hrs using liposome-encapsulated compound by MTT assay; type: cell-based; conditions: sk-ov-3, 6 h
How it was run: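 Liposomes of egg phosphatidylcholine, DOPE and photosensitizer at mole ratio 70:25:5. The PS content of the liposomes was estimated from absorbance after dissolving them in DMSO, read against standard curves of each pure PS in DMSO. Treated SK-OV-3 plates were kept shielded from all light, including stray light, as the dark control. Viability was read by MTT. Triplicate.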

C=Cc1c(C)c2cc3nc(c(CC(=O)O)c4[nH]c(cc5nc(cc1[nH]2)C(C)=C5CC)c(C)c4C(=O)O)[C@@H](CCC(=O)O)[C@@H]3C [CHLORIN E6]
IC50 (SK-OV-3 [1]): 390 nM

COc1cc(/C=C/C2=[N+]3C(=C(c4ccc([N+](=O)[O-])cc4)c4c(C)c(I)c(/C=C/c5cc(OC)c(OC)cc5[N+](=O)[O-])n4[B-]3(F)F)C(C)=C2I)c([N+](=O)[O-])cc1OC
Activity (SK-OV-3 [2]): inactive | IC50 (SK-OV-3 [1]): 860 nM | Activity [3]: Non-Toxic

CC1=C(I)C(/C=C/c2ccccc2OCc2ccccn2)=[N+]2C1=C(c1ccc([N+](=O)[O-])cc1)c1c(C)c(I)c(/C=C/c3ccccc3OCc3ccccn3)n1[B-]2(F)F
Activity (SK-OV-3 [2]): inactive | IC50 (SK-OV-3 [1]): 650 nM | Activity [3]: Non-Toxic

COc1ccc(/C=C/C2=[N+]3C(=C(c4ccc([N+](=O)[O-])cc4)c4c(C)c(I)c(/C=C/c5ccc(OC)c(OC)c5)n4[B-]3(F)F)C(C)=C2I)cc1OC
Activity (SK-OV-3 [2]): inactive | IC50 (SK-OV-3 [1]): 350 nM | Activity [3]: Non-Toxic

COc1ccc(/C=C/C2=[N+]3C(=C(c4ccccc4)c4c(C)c(I)c(/C=C/c5ccc(OC)c(OC)c5)n4[B-]3(F)F)C(C)=C2I)cc1OC
Activity (SK-OV-3 [2]): inactive | IC50 (SK-OV-3 [1]): 880 nM | Activity [3]: Non-Toxic
